Sequences and labels used below:
B1: tRNA (parent)
chain: GUUCCGUUGGCGUAAUGGUAACGCGUCUCCCUCCUAAGGAGAAGACUGCGGGUUCGAGUCCCGUACGGAACG

Variants at the floor of the assay were thinned out. A value given as a limit tells only on which side of the number the result lay.

In the data set the parent is B1. Briefly: yeast fitness relative to wild type (ratio to wild type); higher = fitter; tRNA-Arg(CCU), competitive growth, 37 C, YPD. Summed up: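 Variants of the tRNA-Arg(CCU) gene, chemically synthesised with a 3% per-site mutation rate at 69 sites, were placed at the native genomic locus in Saccharomyces cerevisiae. The pooled strains were competed in YPD at 37°C for 24 hours in six parallel replicates. Gene amplicons from the start population and from each end population were read by 100-nucleotide paired-end sequencing. Darwinian fitness relative to wild type came from changes in genotype frequencies; genotypes needed ≥ 100 starting reads, and estimates < 0.5 were set to 0.5.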
As for GUUGCGGUGGCGUAAUGGUAACGCGUCUCCCUCCUAAGGAGACGACUGCGGGUUCGAGUCCCGUACGGAACG, the yeast fitness amounted to 0.687.
Turning to GUUGCGUUGGCGCAAUGGUAACGCGUCUCCCUCCUAAGGAGAAGACUGUGGGUUCGAGUGCCGUUCGGAACG, the yeast fitness was no more than 0.5.
As to GUUGCGUUGGCGUAAUGGUAACGCGUCUCCCUCCUAAGGAGAAGACUGCGGGUUCGAGUCCCGUACCGAACG, the yeast fitness is 0.883.
For the variant GUUGCGUUGGCGUAAUGGUAACGCGUCUCCCUCCUAAGGAGAAGACUGCGGGUUCGAGUCCCGUACAGAACG, the yeast fitness came out at 0.913.
In the case of GUUGCGUAGGCAUAAUGGUAACGCGUCUCCCUCAUAAGGAGAAGACUGCCGGUUCGAGUCCCGUACGGAACG it was no more than 0.5; in that of GUUGCGAUAGUGUAAUGGUAACGCGUCUCGCUCCUAAGGAGAAGACUGCGGGUUCGAGUCCCGUACGGAACG, 0.545.
Consider GUUGCGUCGGCGUAAUGCUACCGCGUCUCCCUCCUAAGGAGAAGACUGCGGGUUUGAGUCCCGUACGGAACG, for which the yeast fitness was no more than 0.5.
In the case of GUUGCGCUGGCGUAAUGGUAACGCGUCUCCCUCCUAAGGAGAAGUCUCCGGGUUCGAGUCCCGUACGGAACG it was no more than 0.5; in that of GUUGCGUUGGCGAAAUGGUAACGCGUCUCGCUCCUAAGGAGAAGACUGCGGGUUCGAGUCCCGUACGGAACG, no more than 0.5; in that of GUUGCGUCGGCGUAAAGGUACCGGGUCUCCCUCCUAAGGAGAAGCCUACGGGUUCGAGUCCCGUACAGAACG, 0.53.
In the case of GUUGCGUCGGCGUAAUGGUAACGGGUCUCCCUCCUAAGGAGAAGACCGCGGGUUCGAGUCCCGUACGGAACG it was no more than 0.5.
Consider GUUGCGAUGGCGUAAUGGCCACGUGUCUCCCUCCUAAGGAGAAGACUGCGGGCUCGAGUCCCGUACGGAACG, for which the yeast fitness is no more than 0.5.
In the case of GUUGCGUCGGCGUAAUGGUAACGGGUCUCGCUCCUAAGGAGACGACUGCGGGUUCGAGUCCCGUACGGAACG it was no more than 0.5; in that of GUUGCGCUGGCGUAAUGGUAACGCGUAUCCCUCCUAAGGAGAAGACUGCGGGUUCGAGUCCCGUACGGUACG, 0.531.
In the case of GUUGCGGUGGCGUAAUGGUAACGCGUCUCCCUCCUCCGGAGAAGACUGCGGGUUCGCGUCCCGUAUGGAACG it was no more than 0.5; in that of GUUGCGUUGGCGUAAUGGUAACGCGUCUCCCUCCUAAGGAGAAGACUGCGGGUUCGAGUCCCAUACGGAACG, 0.813.
Then GUUGCGUUGGCGGAAUGGUAACGCGUCUCCCUCCUAAGGAGAAGACUGCGGGUUCGAGUCCCGUACGGAACG, with 0.882.
For the variant GUUGCGUUGGCGCAAUGGUAACGCGUCUCCCUCCUAAGGAGAAGACUGCGGGUUCGAGUCCCGUACGGAACG, the yeast fitness came to 0.886.
Consider GUUGCGUAGGCAUAAUGGUAACGCGUCUCCCUCCUAAGGAGAAGACUACGGGUUCGAGUCCCGUACGGCACG, for which the yeast fitness stood at 0.573.
For the variant GUUGCGCUGGCGUAAUGGUAACGCGUAUCCCUCCUAAGGAGAAGACUGCGGGUUCGAGUCCCGUACGGAACG, the yeast fitness was no more than 0.5.
Then GUUGCGGUGGCGUAAUGGUAACGCGUCUCCCUCCUAAGGAGAAGACUGCGGGUUCGAGUCCCCUACGGAACG, with 0.521; and GUUGCGUCGGCGUAAUGGUAAGGCGUCUCCCUCCUAAGGAGCAGACUGUGGGUUCGCGUCCCGUACGGAACG, with 0.676.
Consider GUUGCGUUGGCGUAACGGUAACGCGUCUCCCUCCUAAGGAGAAAACUACCGGUUCGAGUCCCGUAGGGAACG, for which the yeast fitness was no more than 0.5.
Then GUUGCGUUGGCGUAAUGGAAGCGCGUCUCCCUCCUAAGGAGAAGACUGCGGCUUGGAGUCCCGUACGGAACG, with no more than 0.5; and GUUGCGUAGGCAUAAUGGUAACGCGUCUCCCUCCUAAGGAGAAGACUACGGGUUCGAGUCCCGUACGGAACG, with 0.511; and GUUGCGUCGGCGUAGUGGUAAGACGUCUCCCUCCUAAGGAGAAGACUGAGGGUUCGAGUCCCGUACGGAACG, with no more than 0.5.
Turning to GUUGCGAUGGCGUAAUGGUAACGCGUCUUCCUCCUAAGGAGAAGACUGCGGGUUCGAGUCCCGUACGGAACG, the yeast fitness came out at 0.504.
Then GUUGCGCUGGCGUAAUGGUAACGCGUAUCCCUCCUAAGGAGAAGACUGCGGGUUCGAGGCCCGUACGGAACG, with 0.574.
In the case of GUUGCGCUGGCGUAAUGGUGACGCGUAUCCCUCCUAAGGAGAAGACUGCGGGUUCGAGGCCCGUACGGAACG it was no more than 0.5; in that of GUUGCGUUGGCGUAAUGGAAACGCGUAUCCCUCCUAAGGAGAAGACUGCGGGUUCGAGUCCCGUACGGAACG, 0.741.
As to GUUGCGUGGGCGUAAUGGUAACGAGUCUCCGUCCUAAGGAGAAGACUGCAGGUUCGAGUCCCGUACGGUACG, the yeast fitness is no more than 0.5.
On to GUUGCGUUGGCGAAAUGGUAACGCGUCUUCCUCCUAAGGCGAAGACUGCGGGUUCGAGUCCCGUACGGAACG, for which the yeast fitness was no more than 0.5.
In the case of GUUGCGUUGGCGAAAUGGUAACGCGUCUCCCUCCUAAGGAGAAGACUGCGGGUUCGAGUCCCGUACGCAACG it was 0.541; in that of GUUGCGUUGGCGUAAUGGUAACGCGUCUCCCUCCUAAGGAGAAGACUGCGGGUUCGAGUCCCGUACGAAACG, 0.904.
Then GUUGCGUAGGCAUAAUGGUAACGCGUCUCCCUCCUAAGGAGAAGACUACGGGUUCGAGUCCUGUACGGAACG, with no more than 0.5; and GUUGCGUGAGUGUAAUGGUAACGCGUCUCCCUCCUAAGGAGAAGACUGAGGGUUCGAGUCCCGUACGGAACG, with no more than 0.5; and GUUGCGUUGGCGUAAAGGUAACGCGUCUCCCUCCUCAGGAGAAGACUGCGGGUUCGAGUCCCGUACGGAACG, with 0.579.
In the case of GUUGCGUCGGCGUAAUGGUAACGCAUCUCCCUCCUAAGGAGUAGACUGCGGGUUCGAGUCCCGUACGGCACG, the yeast fitness was no more than 0.5.
In the case of GUUGCGUAGGCAUAAUGGUAACGCGUCUCCCUCCUAAGGAGAAGACUGCGGGUUCGAAUCCCGUACGGAACG it was no more than 0.5; in that of GUUGCGUCGGCGUAAUGGUAACGCGUCUCCCUCGUAAGGAGAAGACAGAGGGUUCGAGUCCCGUGCGGAACG, no more than 0.5; in that of GUUGCGAUGGCGUAAUGGUAACGCGUCUCCCUCCUAAGGAGCAGACUCCGGGUUCGAGUCCCGUACGGAACG, no more than 0.5.
GUUGCGUUGGCGUAAUGGUAACGCGACUCCCUCCUAAGGAGAAGACUGUGGGUUCGAGUCCCGUACGGAACG: the yeast fitness was no more than 0.5.
In the case of GUUGCGUUGGCGUAAAGGUAACGCGUCUCCCUCCUAAGGAGAAGACUGCGGGUUCGAGUCCCGUACGGAACG it was 0.9.
In the case of GUUGCGUUGGCGUAACGGUAACGCGUCUCCCUCCUAAGGAGAAGACUGCGGGUUCGAGUCCCGUACGGAACG it was 0.806; in that of GUUGCGUCGGCGUAAUGGUAACGCGUCUCCCUCCUAAGGAGAAGACUGCGGGUUCGAGUUCCCUACGAAACG, no more than 0.5.
With GUUGCGUUGGCGUAAAGGUAACGCGUCUCCCUCCUCAGGAGAAGACUGCGGGUUCGCGUCACGCACGGAACG, the yeast fitness was no more than 0.5.
In the case of GUUGCGUUGGCGUAAGGGUAACGCGUCUCCCUCCUAAGGAGAAGACUACGGGUUCGGGUCCCGUACGGUACG it was no more than 0.5.
Then GUUGCGUCGGCGUAAUGGUAACGCGUCUCCCUCCUAAGGAGAAGACUGCGAGUUCGAGUCCCGUAAGGAACG, with no more than 0.5; and GUUGCGUUGGCGUAAUGGUAACGCGACUCUCUCCUAAGGAGAAGACUACGGGUAGGAGUCCCGUUCGGAACG, with no more than 0.5; and GUUGCGUUGGCGAAAUGGUAACGCGUCUCCCUCCUAAGGAGAAGACUGCGGGAUCGAGUCCCGUGCGGAACG, with no more than 0.5.
Take GUUGCGAUGGAGUAAUGGUACCGCGUCUUCCUCCUAAGGAGAAGACUGUGGGUUCGAGUCCCGUACGGAACG: the yeast fitness was no more than 0.5.
In the case of GUUGCGUUGGCGUAAUGGUAACGCGACUCCCUCCUAAGGAGAAGACUGCGGGUUCGAGUCCCGUACGGAACG it was 0.796; in that of GUUGCGUUGGCGUAAUGGUAACGCGCCUCCCUCCUAAGGAGAAGACUGCGGGUUCGAGUCCCGUACGGAACG, 0.993.
In the case of GUUGCGUGAGUGUAAUGGUAACGCGUCUCCCUCGUAAGGAGAAGACUGUGGGUUCGAGUCCCGUACGGAACG it was no more than 0.5.
Then GUUGCGUUGGCGUAACGGUAACGCGUCUCCUUCCUAAGGAGAAGACUGCGGGUUCGAGUCCCGUACGGAUCG, with no more than 0.5.
As for GUUGCGUUGGCGUAAAGGUAACGCGUCUCCCUCCUAAGGAGACGACUGCGGGUUCGAGUCCCGUACGGAACG, the yeast fitness is no more than 0.5.
Then GUUGCGUUGGCGUAAGGGUAACGCGUCUCUCUCAUAAGGAGAAGACUGCGGGGUCGAGUCCCGUACGGACCG, with no more than 0.5.
Then GUUGCGUUGGCGAAAUGGUAACGCGUCUCCCUCCUAAGGAGAAGACUGCGGGUUCGAGUCCCAUACGGAACG, with no more than 0.5.
Then GUUGCGUUGGCGAAAUGGUAACGCGUCUCCCUGCUGAGGAGAAGACUGCGGGUUCGAGUCCCGUACGGAACG, with no more than 0.5; and GUUGCGUGGGCGUAAUGGUAACGCGUCUCCCUCCUAAGGAGCAGACUGCGGGUUUGAGUCCCGUACGGAACG, with no more than 0.5; and GUUGCGUUGGCGAAAUGGUACCGCGUCUCCCUCCUAAGGAGAUGGCUGCGGGUUCGAGUCCCGUACGGAACG, with 0.559.
Regarding GUUGCGUCGGCGUAAUGGUAACGUGUCUCCCUCCUAAGGAGAGGACUGCGGGUUCGAGUCCCGUACGGAACG, the yeast fitness is 0.527.
In the case of GUUGCGUCGGCGUAAUGGUAACGCAUCUCCCUCCUAAGGAGUAGACUGCGGGUUCGAGUCCCGUACGGAACG it was no more than 0.5.
In the case of GUUGCGUAGGCGUCAUGGUAACGCGUCUCCCUCCUAAGGAGAAGACUACGGGUUCGAGUCCCCUACGGAACG it was no more than 0.5; in that of GUUGCGUUGGCGAAAUCGUAACGCGUCUCUCUCCUAAGGAGAAGACUGCGGGUUCGAGUCCCGUACGGAACG, 0.657.
For the variant GUUGCGUAGGCGUAAUGGUAACGCGUCUCCGUCCUAAGGAGAAGACUGCGGGUUCGAGUCCCGUACGGAACG, the yeast fitness is no more than 0.5.
Regarding GUUGCGGUGGCCUAAUGGUUACGCGUCUCCCUCCUAAGGAGAAGACUGCGGGUUCGAGUCCCAUAAGGAACG, the yeast fitness is no more than 0.5.
For the variant GUUGCGUUGGCGUAAUGGCAACGCGUCUCCCUCCUAAGGAGAAGACUGCGGGUUCGAGUCCUAUACGGAACG, the yeast fitness was determined as 0.545.
In the case of GUUGCGUUGGCGGAAUGGUAACGCGUCUCCCUCCUAAGGAGAAGACUGCGGGUUCGAGUCCCGUAUGGAACG it was 0.564; in that of GUUGCGUUGGCGUAAAGGUAACGCGUCUCCCUCCAAAGGAGAAGACUGCGGGUUCGAGUCGCGUACGGAACG, 0.882; in that of GUUGCGUUGGCGUAAAGGUAACGCGUCUCCCUCCUCAGGAGAAGACUGCGGGUGCGAGUUCCGUACGGAGCG, no more than 0.5.
GUUGCGUGAGUGUAAUGGUAACGCGUCUCCCUCCUAAGGAGAAGACUGCGGGUUCGAGUCCCGUACGGAACG: the yeast fitness was 0.562.
In the case of GUUGCGUUGGCGUAAUGGGAACGCGUCUCCCUCCUAAGGAGAAGACUGCGGGUUCGAGUCCCGUACGGUACG it was no more than 0.5.
Then GUUGCGUCGGCGUAAUGGUAACGGGUCUCCCGCCUAAGGAGAAGACUGCGGGUUCGAGUCCCGUACGGAACG, with no more than 0.5; and GUUGCGGUGGCGUAAUGGUAACGCGUCUCCCUCCUAAGGAGAAGACUGCGGGUUCGAGUCCCGUACGGUACG, with no more than 0.5.

These data come from the RNAGym collection of RNA variant scans (doi:10.1126/science.aae0568).
